# Assay outcomes (PubChem)
# Hits are enriched below; roughly 3.8% of the tested compounds scored in any of these assays.
# V-ATPase pH = yeast V-ATPase proton transport regulation by pHLuorin. AID 504577. response, % at 10 µM. actives 0.37% (n = 350,000). S. cerevisiae, pHLuorin cytosolic pH fluorescence; in the data active means response mostly above about 7.3%, no sharp cut-off; inactive means mostly below about 5.4%; further: actives read high
# MPTP block = permeability transition pore inhibition; isolated mouse mitochondria, Ca2+ swelling absorbance, 30 min; inhibition, % at 10 µM; actives 1.4% (n = 360,000);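 active means inhibition of 50% or more, scaled per plate between neutral and stimulator controls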;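 further: 0% = DMSO wells given calcium and 100% = 1 mM EGTA wells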
# Granule exo inh = blocks lytic granule exocytosis; TALL-104 LAMP-1 surface exposure, flow cytometry; cells stimulated with thapsigargin and PMA; inhibition, % at 10 µM; actives 0.66% (n = 360,000);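 active means inhibition above about 55%, limit read from the data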
# rCAG RNA binder = binds r(CAG) RNA repeats; AID 651821; actives 1.3% (n = 370,000); r(CAG) RNA repeat, TO-PRO-1 dye displacement fluorescence; inhibition, % at 3 µM;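 active means inhibition above the plate cutoff, the mean of all test compounds on that plate plus 3 SD, cut at about 35% in these data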;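 further: 0% = DMSO alone and 100% = 100 µM mitoxantrone as full dye displacement; higher means more dye released from RNA so lower well fluorescence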
# Beta2AR agonist = human beta-2 adrenergic receptor agonism by FAP | Am2.2-beta2AR cells, FAP receptor internalization, flow cytometry | response, % (test concentration not listed) | actives 0.43% (n = 340,000) | P07550;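 active means response above a set limit, near 3 SD of response in nonfluorescent compounds, cut at about 42% in these data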
# Target sequence (P07550 whole entry, looked up): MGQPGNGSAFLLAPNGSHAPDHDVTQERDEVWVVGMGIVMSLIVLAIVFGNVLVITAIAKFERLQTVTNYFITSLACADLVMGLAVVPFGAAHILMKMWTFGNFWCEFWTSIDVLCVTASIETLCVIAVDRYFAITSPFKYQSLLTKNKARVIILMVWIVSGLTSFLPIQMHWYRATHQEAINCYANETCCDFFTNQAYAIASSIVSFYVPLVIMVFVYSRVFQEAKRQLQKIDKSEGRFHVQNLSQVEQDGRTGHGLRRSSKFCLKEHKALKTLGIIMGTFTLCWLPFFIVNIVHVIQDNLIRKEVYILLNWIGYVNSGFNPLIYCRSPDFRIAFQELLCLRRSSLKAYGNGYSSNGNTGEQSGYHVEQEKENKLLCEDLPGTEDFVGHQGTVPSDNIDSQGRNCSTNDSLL
# T cell modulator = T cell immune modulation candidate. actives 0.068% (n = 330,000). 2C CD8+ T cell-vesicle binding, flow cytometry; active compounds read low. AID 2052. response (vesicle binding), % at 7 µM;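 active means response, share of CD8 T cells binding vesicles, and their 90th percentile fluorescence all below set limits, cut at about 80% in these data, passing the limit was not always enough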;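 further: values below 100% mean blocked vesicle binding to the CD8+ T cells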
#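 material = purified 2C TCR transgenic mouse naive CD8+ T cells | controls = Unloaded micro-vesicles (low), QL9 vesicles with 0.7% DMSO (high) | detection = cytometric PE anti-B7-1 and Alexa647 anti-CD8 signals after 1% paraformaldehyde fixation | incubation = binding step 1.5 h, 37 °C, antibody labelling 20 min, ice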
# Numbers without * were called inactive; i = inactive; nt = no result shown.
SMILES,V-ATPase pH,MPTP block,Granule exo inh,rCAG RNA binder,Beta2AR agonist,T cell modulator
COc1cc(OC)cc(-c2c(C#Cc3ccsc3)c3cc(-c4ccc(C(N)=O)cc4)ccc3n2C)c1,-2,1,94*,18,-5,444
Cc1ccc(N=Cc2cccc(O)c2O)c(C)c1,0,18,93*,15,4,645
CC1CC(=O)c2cnc(N)nc2C1 (stereo not drawn),1,4,4,1,10,393
COc1cc(/C=C(\C#N)C(=O)c2ccc(O)c(O)c2)cc(I)c1O,2,3,4,40*,-244,634
Cc1ccc(S(=O)(=O)OCC(=O)Nc2ccc(C(=O)O)c(O)c2)cc1,-4,-2,14,40*,-9,nt
OCC1COC(c2ccccc2)=N1 (stereo not drawn),nt,nt,nt,1,nt,nt
COC(=O)[C@]12C[C@H](CC(=O)N3CCCC3)C(=O)N(Cc3ccccc3)C1=C[C@H](C1CCCC1)O[C@@H]2C,nt,nt,nt,-1,nt,nt
CCOC(=O)CC[C@H]1CC[C@]2(CCCN(C(=O)c3cccnc3)C2)O1,nt,nt,nt,-1,nt,nt
O=C1N2CCc3ccccc3C2CS(=O)(=O)N1CCc1ccccc1 (stereo not drawn),nt,nt,nt,-1,nt,nt
Cc1cc(C)c2c(CCl)cc(=O)oc2c1,2,-2,0,0,44*,133
CC1(C)CC(=O)C2=C(C1)OC1=C(C2)C(=O)CC(C)(C)C1,146*,4,1,0,-5,i
CC1=C(O)C(=O)C(C2=C(O)C(=O)C(C)=C(O)C2=O)=C(O)C1=O,3,-2,-1,-2,2,nt
O=C(O)c1ccc(N=N/C(=N\Nc2ccc(C(=O)O)cc2)c2ccccc2)cc1,2,3,-2,76*,4,611
CCOC(=O)N1C(=O)C[C@](Sc2ccc(OC)cc2)(C(=O)N2CCOCC2)[C@H]1c1ccc(OC)cc1,nt,nt,nt,0,nt,nt
COC(=O)C1=C(C)N(Cc2ccc(C(F)(F)F)cc2)C(=NCc2ccccc2C(F)(F)F)NC1c1cccc(Cl)c1 (stereo not drawn),nt,nt,nt,1,nt,nt
CC(C)CN1C(=O)[C@@]2(CC(=O)N(C)C2c2ccccc2)c2cc(-n3cc(CO)nn3)ccc21 (stereo partly drawn),nt,nt,nt,3,nt,nt
CCOC(=O)CC[C@@H]1CC[C@]2(CCCN(C(=O)c3ccccc3)C2)O1,nt,nt,nt,0,nt,nt
CCCCNC(=O)c1onc(CSc2ccc(Cl)cc2)c1C(=O)NCCCC,0,0,70*,-6,-19,520
O=C(C[n+]1cc(-c2ccc(Cl)cc2)n2c1CCC2)N1c2ccccc2Sc2ccccc21,2,5,-1,14,1,283
Cc1cccn2c(=O)c3cc(C(=O)NC4CCCC4)c(=N)n(Cc4ccc(F)cc4)c3nc12,2,-2,3,8,103*,282
Cc1ccc(Oc2ccc3c(c2)C(=O)N(c2ccc(S(=O)(=O)Nc4nccs4)cc2)C3=O)cc1,3,4,0,61*,5,503
COc1cc(/C=N/NC(=O)c2ccc(NS(=O)(=O)c3cccs3)cc2)cc(OC)c1O,2,1,0,8,-2,80*
CC(=O)c1c(O)c2ccccc2n(Cc2ccccc2)c1=O,0,0,-2,3,-6,58*
CCCC#Cc1ccc(CC[C@H]2O[C@H]3CC[C@H](CO)O[C@H]3C[C@H]2NC(=O)CN2CCOCC2)cc1,nt,nt,nt,-2,nt,nt
O=C(CCCN1C(=O)/C(=C\c2ccccc2)SC1=S)Nc1cccc(C(=O)O)c1,-2,1,7,66*,6,378
SMILES,V-ATPase pH,MPTP block,Granule exo inh,rCAG RNA binder,Beta2AR agonist,T cell modulator
N#Cc1cc(F)cc(OC[C@@H](O)CN2CCC(C(O)(c3ccccc3)c3ccccc3)CC2)c1,nt,nt,nt,-3,nt,nt
COC(=O)c1cccc(-n2nnnc2SCC(=O)Nc2nc3c(s2)CCCC3)c1,24*,-15,-2,8,9,294
CCOC(=O)N1CCN(Cc2ccc3ccccc3c2)CC1,0,0,-1,-9,-1,185
CN1OC[C@@H]2CN3C(=Nc4cc(C(F)(F)F)cc(C(F)(F)F)c4)Sc4ccccc4[C@@H]3C[C@@H]21,nt,nt,nt,2,nt,nt
CCCCCCC(=O)N(O)C1CC(=O)N(c2ccc(Cl)cc2)C1=O (stereo not drawn),1,6,72*,9,8,339
COc1ccc(N(C(=O)CCl)C(C(=O)NC2CCCCC2)c2cccnc2)cc1 (stereo not drawn),15*,1,-3,-2,18,182
O=S1(=O)c2ccc(N3CCC[C@H]3CO)cc2O[C@@H]2CCN1C2,nt,nt,nt,0,nt,nt
